Assay results taken from ChEMBL document CHEMBL4680311, “Synthesis, characterization, in vitro SAR study, and preliminary in vivo toxicity evaluation of naphthylmethyl substituted bis-imidazolium salts” (Bioorg Med Chem, 2021).

How the values were obtained:
HCC827 = assay: Cytotoxicity against human HCC827 cells assessed as cell growth inhibition measured after 72 hrs by MTT assay; format: functional, cell-based; conditions: HCC827, 72 h
Procedure, shortened: (§1)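 Cells kept in RPMI 1640 with 10% FBS at 37 °C, 5% CO₂, passaged every 2–3 days; grown to confluence, seeded at 5,000–7,000 cells/well depending on line, incubated 24 h. Compounds dissolved in 1% DMSO, diluted in medium to 1, 4, 16, 32 μM (6 replicates each), 72 h exposure. MTT 3–4 h, medium aspirated, DMSO added, 15 min, OD 540 nm; IC50 relative to untreated cells.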

NCI-H460 [1] = assay: Cytotoxicity against human NCI-H460 cells assessed as cell growth inhibition measured after 72 hrs by MTT assay; format: functional, cell-based; conditions: NCI-H460, 72 h; procedure, shortened: as §1
NCI-H1975 = assay: Cytotoxicity against human NCI-H1975 cells assessed as cell growth inhibition measured after 72 hrs by MTT assay; format: functional, cell-based; conditions: NCI-H1975, 72 h; procedure, shortened: as §1
NCI-H226 [2] = assay: Antiproliferative activity against human NCI-H226 cells assessed as cell growth at 10 uM incubated for 48 hrs by sulforhodamine B assay relative to control; format: functional; conditions: read-out: Activity
Procedure, shortened: (§2)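 NCI DTP NCI-60 one-dose screen on the NSCLC panel. Cells were seeded at densities set by doubling rate and incubated 24 h. They were then exposed to a single 10 μM dose for 48 h. Each value is a growth percentage relative to the initial cell population: positive means net growth, negative means net cell kill.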

NCI-H23 [3] = assay: Antiproliferative activity against human NCI-H23 cells assessed as cell growth at 10 uM incubated for 48 hrs by sulforhodamine B assay relative to control; format: functional; conditions: read-out: Activity; procedure, shortened: as §2
NCI-H460 [4] = assay: Antiproliferative activity against human NCI-H460 cells assessed as cell growth at 10 uM incubated for 48 hrs by sulforhodamine B assay relative to control; format: functional; conditions: read-out: Activity; procedure, shortened: as §2
HOP-92 [5] = assay: Antiproliferative activity against human HOP-92 cells assessed as cell growth at 10 uM incubated for 48 hrs by sulforhodamine B assay relative to control; format: functional; conditions: read-out: Activity; procedure, shortened: as §2
NCI-H522 [6] = assay: Antiproliferative activity against human NCI-H522 cells assessed as cell growth at 10 uM incubated for 48 hrs by sulforhodamine B assay relative to control; format: functional; conditions: read-out: Activity; procedure, shortened: as §2
HOP-62 [7] = assay: Antiproliferative activity against human HOP-62 cells assessed as cell growth at 10 uM incubated for 48 hrs by sulforhodamine B assay relative to control; format: functional; conditions: read-out: Activity; procedure, shortened: as §2
NCI-H322M [8] = assay: Antiproliferative activity against human NCI-H322M cells assessed as cell growth at 10 uM incubated for 48 hrs by sulforhodamine B assay relative to control; format: functional; conditions: read-out: Activity; procedure, shortened: as §2
A549 [9] = assay: Antiproliferative activity against human A549/ATCC cells assessed as cell growth at 10 uM incubated for 48 hrs by sulforhodamine B assay relative to control; format: functional; conditions: read-out: Activity; procedure, shortened: as §2
EKVX [10] = assay: Antiproliferative activity against human EKVX cells assessed as cell growth at 10 uM incubated for 48 hrs by sulforhodamine B assay relative to control; format: functional; conditions: read-out: Activity; procedure, shortened: as §2
A549 [11] = assay: Cytotoxicity against human A549 cells assessed as cell growth inhibition measured after 72 hrs by MTT assay; format: functional, cell-based; conditions: A549, 72 h; procedure, shortened: as §1
HOP-92 [12] = assay: Growth inhibition of human HOP-92 cells incubated for 48 hrs by sulforhodamine B assay; format: functional
Procedure, shortened: (§3)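 NCI DTP NCI-60 five-dose screen, same procedure as the one-dose assay: 24 h preincubation, then 48 h exposure. Five tenfold-spaced concentrations were used, from 100 μM to 10 nM or from 25 μM to 2.5 nM depending on compound. GI50, TGI and LC50 were read from growth-percentage curves relative to control cells.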

[13] = Toxicity in C57BL/6 mouse assessed as body weight loss measured on day 6 at 20 mg/kg, ip administered on day 0, 7, 14 and 29; conditions: in vivo
NCI-H460 [14] = assay: Growth inhibition of human NCI-H460 cells incubated for 48 hrs by sulforhodamine B assay; format: functional; procedure, shortened: as §3
[15] = Toxicity in C57BL/6 mouse assessed as body weight loss recovery measured after second and third injection at 20 mg/kg, ip administered on day 0, 7, 14 and 29 relative to control; format: organism-based; conditions: in vivo, 96 h, time 4 day
Procedure, shortened: (§4)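 Male C57BL/6 mice, eight weeks old, acclimated 5 days, 3 per cage, 12 h light/dark, food and water ad libitum. IP injection of 100 μL of a 4 mg/mL solution in 20% 2-HPβCD sterile PBS (~20 mg/kg assuming 20 g mouse) on days 0, 7, 14, 29. Vehicle mice got 2-HPβCD on days 0, 7, 14, 21, 25, 29. Weighed and observed daily; sacrificed day 29.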

NCI-H226 [16] = assay: Growth inhibition of human NCI-H226 cells incubated for 48 hrs by sulforhodamine B assay; format: functional; procedure, shortened: as §3
A549 [17] = assay: Growth inhibition of human A549/ATCC cells incubated for 48 hrs by sulforhodamine B assay; format: functional; conditions: for CC50: read-out: LC50 (the source's name); procedure, shortened: as §3
NCI-H522 [18] = assay: Growth inhibition of human NCI-H522 cells incubated for 48 hrs by sulforhodamine B assay; format: functional; conditions: for CC50: read-out: LC50 (the source's name); procedure, shortened: as §3
NCI-H23 [19] = assay: Growth inhibition of human NCI-H23 cells incubated for 48 hrs by sulforhodamine B assay; format: functional; procedure, shortened: as §3
EKVX [20] = assay: Growth inhibition of human EKVX cells incubated for 48 hrs by sulforhodamine B assay; format: functional; procedure, shortened: as §3
HOP-62 [21] = assay: Growth inhibition of human HOP-62 cells incubated for 48 hrs by sulforhodamine B assay; format: functional; procedure, shortened: as §3
NCI-H322M [22] = assay: Growth inhibition of human NCI-H322M cells incubated for 48 hrs by sulforhodamine B assay; format: functional; procedure, shortened: as §3
[23] = Toxicity in C57BL/6 mouse assessed as body weight loss at 20 mg/kg, ip administered on day 0, 7, 14 and 29 relative to control; format: organism-based; conditions: in vivo, 96 h, time 4 day
Procedure, shortened: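 Male C57BL/6 mice, 8 weeks old, acclimated 5 days, 12 h light/dark, 3 per cage, n = 3. Mice got 100 μL of 4 mg/mL drug in 20% 2-HPβCD in sterile PBS, about 20 mg/kg assuming 20 g, IP on days 0, 7, 14 and 29 (1 h before sacrifice). Vehicle mice were dosed IP on days 0, 7, 14, 21, 25 and 29. Weight and behaviour were checked daily; sacrifice was on day 29.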

[24] = Toxicity in C57BL/6 mouse assessed as body weight gain at 20 mg/kg, ip administered on day 0, 7, 14 and 29; format: organism-based; conditions: in vivo, 96 h, time 4 day; procedure, shortened: as §4

SMILES	IC50 (HCC827) [µM]	IC50 (NCI-H460 [1]) [µM]	IC50 (NCI-H1975) [µM]	growth at 10 µM (NCI-H226 [2]) [%]	growth at 10 µM (NCI-H23 [3]) [%]	growth at 10 µM (NCI-H460 [4]) [%]	growth at 10 µM (HOP-92 [5]) [%]	growth at 10 µM (HOP-62 [7]) [%]	growth at 10 µM (NCI-H322M [8]) [%]	growth at 10 µM (A549 [9]) [%]	growth at 10 µM (EKVX [10]) [%]	IC50 (A549 [11]) [µM]	GI50 (HOP-92 [12]) [µM]	LC50 (concentration giving 50% net cell kill) (HOP-92 [12]) [µM]	GI50 (NCI-H460 [14]) [µM]	LC50 (concentration giving 50% net cell kill) (NCI-H460 [14]) [µM]	TGI (NCI-H460 [14]) [µM]	GI50 (NCI-H226 [16]) [µM]	LC50 (NCI-H226 [16]) [µM]	TGI (NCI-H226 [16]) [µM]	other results
c1ccc2cc(Cn3cc[n+](Cc4ccc5ccccc5c4)c3)ccc2c1	9	4	6																		
c1ccc2cc(Cn3cc[n+](CCCCCCn4cc[n+](Cc5ccc6ccccc6c5)c4)c3)ccc2c1	12	2	6	69.6	30.5	24.6	59.9	55.8	76.2	38.6	37.3	< 1									growth at 10 µM (NCI-H522 [6]): 33.1%
[Br-].[Br-].c1ccc2cc(Cn3cc[n+](CCCCCCCCCCn4cc[n+](Cc5ccc6ccccc6c5)c4)c3)ccc2c1	7	< 1	2	39.5	5.67	11	-23.6	-4.86	34.5	18.6	13.7	< 1	0.396	15.2	0.376	45.9	10.1	0.918	> 100	13.6	body weight loss at 96 h [13]: 10%; Activity [15]: Toxic; CC50 (A549 [17]): 50.3 µM; GI50 (NCI-H522 [18]): 0.436 µM; CC50 (NCI-H522 [18]): 5.95 µM; GI50 (NCI-H23 [19]): 0.445 µM; LC50 (NCI-H23 [19]): 39.9 µM; GI50 (EKVX [20]): 0.442 µM; LC50 (EKVX [20]): 58.4 µM; GI50 (HOP-62 [21]): 1.09 µM; LC50 (concentration giving 50% net cell kill) (HOP-62 [21]): 44.5 µM; GI50 (NCI-H322M [22]): 3.55 µM; LC50 (concentration giving 50% net cell kill) (NCI-H322M [22]): 48.1 µM; TGI (NCI-H322M [22]): 18.4 µM; Activity [23]: 4%; Activity [24]: Toxic
c1ccc2cc(Cn3cc[n+](CCCCCCCCCCCCn4cc[n+](Cc5ccc6ccccc6c5)c4)c3)ccc2c1	4	< 1	< 1	-42.1	-80.3		-68.2	-58	-18.4	-74.2	-62.6	< 1	0.5	7.29	0.814	14.6	2.96	0.984	> 25	5.52	GI50 (A549 [17]): 0.744 µM; CC50 (A549 [17]): 14.2 µM; GI50 (NCI-H522 [18]): 0.47 µM; CC50 (NCI-H522 [18]): 9.89 µM; GI50 (NCI-H23 [19]): 0.722 µM; LC50 (NCI-H23 [19]): 11.2 µM; GI50 (EKVX [20]): 0.893 µM; LC50 (EKVX [20]): 20.8 µM; GI50 (HOP-62 [21]): 0.815 µM; LC50 (concentration giving 50% net cell kill) (HOP-62 [21]): 12.2 µM; GI50 (NCI-H322M [22]): 0.859 µM; LC50 (concentration giving 50% net cell kill) (NCI-H322M [22]): 10.4 µM; TGI (NCI-H322M [22]): 3.9 µM
c1ccc2cc(Cn3cc[n+](CCn4cc[n+](Cc5ccc6ccccc6c5)c4)c3)ccc2c1	> 30	14	> 30	82.7	88.9		79.2	86	86.4	64.1	91.4	> 30									
